# ALR inh – human ALR oxidase inhibition via reduced H2O2 | purified ALR, DTT oxidation, H2O2 HRP-luminol luminescence | inhibition, % (concentration not given with the values) | 3.8% of 290,000 active;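 active = mean replicate inhibition above about 79%, with every replicate also reaching it, limit read from the data; inconclusive = only one of the two criteria met; inactive = mean below limit and not every replicate reaching it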
# Target sequence (P55789 whole entry, looked up): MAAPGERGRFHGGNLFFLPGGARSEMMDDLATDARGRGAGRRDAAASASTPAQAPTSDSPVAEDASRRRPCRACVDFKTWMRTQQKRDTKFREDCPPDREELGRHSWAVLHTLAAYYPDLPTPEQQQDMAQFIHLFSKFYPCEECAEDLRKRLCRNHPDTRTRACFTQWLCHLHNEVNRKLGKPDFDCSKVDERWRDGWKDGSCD
# AI-2 QS mod – Vibrio harveyi AI-2 quorum sensing modulation; Vibrio harveyi JMH597 AI-2 luminescence/OD600 ratio, 9 h; hits give low values; strain lacks LuxN and CqsS sensors; 0 = neutral-control median; activity change, % at 7.5 µM; 0.4% of 300,000 active; in the data active = activity change below about -75%, passing the limit was not always enough; inconclusive = no clear call, values can overlap the other calls;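 note: luminescence divided by OD600 gain over 9 h not by final OD600 alone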
# HCV core dimer – blocks dimerization of HCV core protein. TR-FRET GST/Flag-core106 dimerization, 1536-well. inhibition, % at 5 µM. 0.33% of 300,000 active;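 active = inhibition above the mean of all tested compounds plus 3 SD, set per screening campaign, cut at about 45% in these data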
#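 Test system: GST/Flag-tagged HCV core106 proteins; Medium: KF-containing HEPES buffer, pH 7.45, DTT, CHAPS, BSA; Times: compound-protein-antibody incubation 4 h at 22.5 °C; Detection: TR-FRET 671 and 617 nm emission; Benchmarks: wells lacking GST-core106 and wells with excess unlabelled core106.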
# HSF1 activator – increases HSF-1 driven luciferase reporter signal. activation, % at 9 µM. 1.7% of 300,000 active. AID 504408. NIH3T3-HGL HSF-1 luciferase reporter, MG132, 8 h; 100% = twice DMSO control signal;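 active = mean replicate activation of at least 50% with a set share of replicates each reaching 50%; inconclusive = only one of those two conditions met; inactive = mean below 50% and too few replicates reaching it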;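 note: 0% = median of the neutral control wells and 100% = twice that signal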
# PHOSPHO1 block – blocks human PHOSPHO1 phosphatase activity. recombinant PHOSPHO1, absorbance phosphatase assay. 1.1% of 290,000 active. AID 1565. inhibition, % at 13.3 µM. Q8TCT1; in the data active = inhibition above about 60%
# Target sequence (Q8TCT1 whole entry, looked up): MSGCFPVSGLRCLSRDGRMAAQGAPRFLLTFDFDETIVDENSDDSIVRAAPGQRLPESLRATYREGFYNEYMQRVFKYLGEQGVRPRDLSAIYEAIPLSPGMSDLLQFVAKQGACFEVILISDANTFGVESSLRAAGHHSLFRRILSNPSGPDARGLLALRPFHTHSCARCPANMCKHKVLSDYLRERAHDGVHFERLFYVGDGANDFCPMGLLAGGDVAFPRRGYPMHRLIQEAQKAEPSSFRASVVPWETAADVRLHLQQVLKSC
# HSF1 inh – HSF1 inhibition; 0.77% of 300,000 active; AID 2098; activity change, negative = inhibition, % at 7.5 µM (by protocol); NIH3T3-HGL HSE-luciferase, MG132-induced, luminescence 8 h; hits give low values;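 active = more than half of replicate wells show activity change below -50%, luminescence cut by over half; inconclusive = some wells, but at most half, below -50%; inactive = no replicate well below -50%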;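 note: luciferase reports HSF-1 transcriptional activity via heat shock element; 0% = median of DMSO wells and -100% = zero luminescence signal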
# Starred values were filed as active, the others as inactive; u = inconclusive; x = no result given. The list is not random: actives were taken first. Their share in the collection is about 6.8%.
SMILES,ALR inh,AI-2 QS mod,HCV core dimer,HSF1 activator,PHOSPHO1 block,HSF1 inh
CN(C)c1ccc(/C(=N\O)c2ccccc2)cc1,94*,-44,-4,13,6,2
CSc1cccc(NC(=O)/C=C/c2cccc(Cl)c2)c1,-1,-40,9,41,-12,24
CC(C)C(=O)NNc1ccccc1,42,-2,2,8,2,-2
CCCCn1c(CCn2nc(C)c(Br)c2C)n[nH]c1=S,42,21,1,-9,90*,-1
Cc1ccc(/C=N/N=C/c2ccc(C)cc2)cc1,x,3,1,13,6,-3
Cn1cnc([N+](=O)[O-])c1NC(C)(C)C,-8,-3,-8,-24,0,-2
CCOC(=O)c1c(-c2ccc(C)cc2)cn2ccccc12,-16,19,0,78*,-23,33
COc1cccc(C2=CC(c3ccccc3)n3nnnc3N2)c1 (stereo unspecified),-1,-2,-1,9,19,4
CCN(CC)S(=O)(=O)c1cc(NC(=O)CCCOc2ccc(C(C)=O)cc2)ccc1C,-6,78,5,23,12,8
CCCc1cc(=O)[nH]c(SCC(=O)N2c3ccccc3NC(=O)C2(C)C)n1,10,x,x,x,x,x
Cc1ccc(-c2cc(C(=O)Nc3c(C)n(C)n(-c4ccccc4)c3=O)[nH]n2)c(O)c1C,97*,11,1,-13,24,-1
Oc1ccc(-c2nnc(Nc3cccc(O)c3)c3ccccc23)cc1,98*,12,5,2,36,6
CCOC(=O)c1snc(-c2ccc(F)cc2)c1N,-15,2,5,59*,-12,18
CCn1c(SCC(=O)Nc2nccs2)nnc1C1CC1,1,16,0,-3,x,4
COc1ccc(N2C(=O)/C(=C/c3cccs3)NC2=S)cc1,9,-8,-7,26,75*,13
CC(NC(=O)CSc1ncccc1C(=O)O)C1CC2CCC1C2 (stereo unspecified),-5,17,3,-7,12,-6
Cc1ccc(NC(=O)CSCC(=O)N(C)CC(=O)Nc2cccc(F)c2)cc1,99*,25,-4,7,x,3
O=C1c2ccccc2C(=O)N1CCOc1ccccc1,4,-18,-3,125*,x,80
O=S(=O)(Nc1cc(S(=O)(=O)N2CCOCC2)ccc1NCC1CCCO1)c1ccccc1 (stereo unspecified),27,x,x,x,x,x
O=C(/C=C/c1ccc(F)cc1)c1cc(Br)ccc1O,-7,12,0,12,24,8
Cc1cc(C)nc(SCC(=O)Nc2ccc(N3CCOCC3)cc2)n1,98*,20,-3,-11,0,-8
O=C(O)CC1S/C(=N\N=C/c2ccccc2)N(c2ccc(O)cc2)C1=O (stereo unspecified),5,26,-4,-13,21,-13
O=C1CN(c2nc3nonc3nc2N2CCCCC2)CCN1,-11,11,0,-1,44,-3
CCCN(Cc1nnc(-c2cccs2)o1)C(=O)c1cccc(S(=O)(=O)N2CCOCC2)c1,-4,x,x,x,x,x
COC(=O)c1ccc(Nc2nc(C)nc3c2nnn3Cc2ccccc2)cc1,2,10,5,-12,x,-1
SMILES,ALR inh,AI-2 QS mod,HCV core dimer,HSF1 activator,PHOSPHO1 block,HSF1 inh
COCCN(Cc1cc2ccc(C)cc2[nH]c1=O)S(=O)(=O)c1ccccc1,-4,31,10,2,49,0
N#Cc1cc(C(=O)c2ccccc2O)cn(-c2nccs2)c1=O,97*,23,16,3,0,-2
CC(C)CCNC(=O)CC1Nc2c3ccccc3nc(=S)n2C1=O (stereo unspecified),50,6,0,-1,43,-4
Oc1ccc(CCNc2ncnc3ccc(Cl)cc23)cc1,u,20,6,-40,10,-38
COc1ccc(CCNC(=O)C2CCCN(S(C)(=O)=O)C2)cc1OC (stereo unspecified),4,-292*,1,-3,10,0
Cc1ccc(N(C(=O)c2cccs2)C2C=CS(=O)(=O)C2)cc1 (stereo unspecified),96*,20,2,10,12,6
COc1ccc(C(=O)N2CCCC(Nc3ccc(F)cc3)C2)c(OC)c1 (stereo unspecified),98*,25,2,-11,37,2
CCOC(=O)C1(C)/C(=N/Nc2ccc(S(N)(=O)=O)cc2)C(=O)C(=O)N1c1ccccc1 (stereo unspecified),2,27,0,1,2,-2
Cc1ccc(S(=O)(=O)N(C)/N=C/c2ccc(N(C)C)cc2)cc1,99*,10,-1,2,18,8
Cc1ccccc1-c1cc(C(=O)N2CCCC2)c2ccccc2n1,-10,10,53*,-18,x,-1
CCN(CC)c1ccc(C2NC(=O)NC(C)=C2C(=O)Nc2ccccc2)cc1 (stereo unspecified),99*,10,0,9,3,-7
CCOC(=O)c1ccc(NC(=S)N2CCCC(C(=O)N3CCCC3)C2)cc1 (stereo unspecified),-2,29,4,-34,46,-17
CCCc1cc(C(N)=O)c(NC(=O)c2ccoc2C)s1,98*,40,5,2,10,1
Cc1cc(C)cc(NC(=O)N2CCN(Cc3ccc4c(c3)OCO4)CC2)c1,-6,19,-4,-63,42,-58*
CCN(CC)CCCNC(=S)N(Cc1cccnc1)Cc1cc2cc(C)ccc2[nH]c1=O,-2,4,2,19,24,-1
CC(C)C(C)(C#N)NC(=O)CSc1nc2scc(-c3ccco3)c2c(=O)n1-c1ccccc1 (stereo unspecified),4,19,38,36,35,15
Cn1c(CNC(=O)CCNC(=O)c2cccc(Br)c2)cc(=O)n(C)c1=O,-1,-10,-23,2,37,3
CCOC(=O)/C(C#N)=C\c1ccc(O)c(OC)c1,99*,8,3,2,46,4
CCOC(=O)c1ccc(NC(=S)Nc2ccc3[nH]c(=O)[nH]c3c2)cc1,80*,11,-1,-46,-4,-37
O=C(NCCSCc1ccco1)Nc1cc(Cl)cc(Cl)c1,89*,33,6,33,-22,7
O=C(Nc1ccc2oc(=O)ccc2c1)c1cc2ccccc2o1,5,-3,-11,46,-6,29
C=CCNC(=O)C1CC(=O)N(c2ccc(OCC(=O)Nc3ccccc3)cc2)C1 (stereo unspecified),-4,9,1,53*,-10,21
